From ChEMBL document CHEMBL1142960, “Synthesis and structure-activity relationships for 2,4-dinitrobenzamide-5-mustards as prodrugs for the Escherichia coli nfsB nitroreductase in gene therapy” (J Med Chem, 2007)
pIC50: −log10 of the molar value. ≈ marks a conversion by molar mass, not a printed value.

tested on: not listed separately; experiment: Partition coefficient at pH 7.4 by shake-flask method; type: physicochemical; conditions: octanol/water
Procedure, shortened: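 Octanol-water partition coefficient by shake-flask at pH 7.4, reported with SEM.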

| Structure (SMILES) | logD |
| --- | --- |
| O=C(NCC(O)CO)c1cc(N(CCI)CCI)c([N+](=O)[O-])cc1[N+](=O)[O-] (centres undefined) | 1.79 |
| NC(=O)c1cc(N(CCBr)CCBr)c([N+](=O)[O-])cc1[N+](=O)[O-] | 1.97 |

tested on: V79; experiment: Antiproliferative activity against chinese hamster wild-type V79 NTR-ve cells after 18 hrs; type: functional, cell-based; conditions: Cricetulus griseus, V79, 18 h

| Structure (SMILES) | pIC50 |
| --- | --- |
| O=C(NCC(O)CO)c1cc(N(CCI)CCI)c([N+](=O)[O-])cc1[N+](=O)[O-] (centres undefined) | 3.94 |
| NC(=O)c1cc(N(CCBr)CCBr)c([N+](=O)[O-])cc1[N+](=O)[O-] | 4.37 |

tested on: V79; experiment: Antiproliferative activity against chinese hamster V79 NTRpuro cells after 18 hrs; type: functional, cell-based; conditions: Cricetulus griseus, V79, 18 h

| Structure (SMILES) | pIC50 |
| --- | --- |
| O=C(NCC(O)CO)c1cc(N(CCI)CCI)c([N+](=O)[O-])cc1[N+](=O)[O-] (centres undefined) | 6.00 |
| NC(=O)c1cc(N(CCBr)CCBr)c([N+](=O)[O-])cc1[N+](=O)[O-] | 6.74 |

tested on: V79; experiment: Selectivity ratio of IC50 for V79 NTR-ve cells to IC50 for V79 NTRpuro cells; type: functional, Cricetulus griseus; conditions: not given

| Structure (SMILES) | Ratio IC50 |
| --- | --- |
| O=C(NCC(O)CO)c1cc(N(CCI)CCI)c([N+](=O)[O-])cc1[N+](=O)[O-] (centres undefined) | 100 |
| NC(=O)c1cc(N(CCBr)CCBr)c([N+](=O)[O-])cc1[N+](=O)[O-] | 302 |

tested on: EMT6; experiment: Antiproliferative activity against mouse wild type EMT6 NTR-ve cells after 18 hrs; type: functional, cell-based; conditions: EMT6, 18 h

| Structure (SMILES) | pIC50 |
| --- | --- |
| O=C(NCC(O)CO)c1cc(N(CCI)CCI)c([N+](=O)[O-])cc1[N+](=O)[O-] (centres undefined) | 4.24 |
| NC(=O)c1cc(N(CCBr)CCBr)c([N+](=O)[O-])cc1[N+](=O)[O-] | 4.32 |

tested on: EMT6; experiment: Antiproliferative activity against mouse EMT6 NTRpuro cells after 18 hrs; type: functional, cell-based; conditions: EMT6, 18 h

| Structure (SMILES) | pIC50 |
| --- | --- |
| O=C(NCC(O)CO)c1cc(N(CCI)CCI)c([N+](=O)[O-])cc1[N+](=O)[O-] (centres undefined) | 6.92 |
| NC(=O)c1cc(N(CCBr)CCBr)c([N+](=O)[O-])cc1[N+](=O)[O-] | 7.40 |

tested on: EMT6; experiment: Selectivity ratio of IC50 for EMT6 NTR-ve cells to IC50 forEMT6 NTRpuro cells; type: functional, Mus musculus; conditions: not given

| Structure (SMILES) | Ratio IC50 |
| --- | --- |
| O=C(NCC(O)CO)c1cc(N(CCI)CCI)c([N+](=O)[O-])cc1[N+](=O)[O-] (centres undefined) | 482 |
| NC(=O)c1cc(N(CCBr)CCBr)c([N+](=O)[O-])cc1[N+](=O)[O-] | 1110 |

tested on: WiDr; experiment: Antiproliferative activity against human wild type WiDr NTR-ve cells after 18 hrs; type: functional, cell-based; conditions: not given

| Structure (SMILES) | pIC50 |
| --- | --- |
| O=C(NCC(O)CO)c1cc(N(CCI)CCI)c([N+](=O)[O-])cc1[N+](=O)[O-] (centres undefined) | 4.19 |
| NC(=O)c1cc(N(CCBr)CCBr)c([N+](=O)[O-])cc1[N+](=O)[O-] | 4.40 |

tested on: WiDr; experiment: Antiproliferative activity against human WiDr NTRneo cells after 18 hrs; type: functional, cell-based; conditions: not given

| Structure (SMILES) | pIC50 |
| --- | --- |
| O=C(NCC(O)CO)c1cc(N(CCI)CCI)c([N+](=O)[O-])cc1[N+](=O)[O-] (centres undefined) | 6.09 |
| NC(=O)c1cc(N(CCBr)CCBr)c([N+](=O)[O-])cc1[N+](=O)[O-] | 6.66 |

tested on: WiDr; experiment: Selectivity ratio of IC50 for WiDr NTR-ve cells to IC50 for WiDr NTRneo cells; type: functional, Homo sapiens; conditions: not given

| Structure (SMILES) | Ratio IC50 |
| --- | --- |
| O=C(NCC(O)CO)c1cc(N(CCI)CCI)c([N+](=O)[O-])cc1[N+](=O)[O-] (centres undefined) | 90 |
| NC(=O)c1cc(N(CCBr)CCBr)c([N+](=O)[O-])cc1[N+](=O)[O-] | 174 |

tested on: not listed separately; experiment: Antiproliferative activity against human wild type Skov3 NTR-ve cells after 18 hrs; type: functional, cell-based; conditions: not given

| Structure (SMILES) | pIC50 |
| --- | --- |
| O=C(NCC(O)CO)c1cc(N(CCI)CCI)c([N+](=O)[O-])cc1[N+](=O)[O-] (centres undefined) | 4.01 |
| NC(=O)c1cc(N(CCBr)CCBr)c([N+](=O)[O-])cc1[N+](=O)[O-] | 4.24 |

tested on: V79; experiment: Clonogenic survival of V79 NTRoua cells after 5 hrs by MCL assay; type: functional, Cricetulus griseus; conditions: not given

| Structure (SMILES) | Activity |
| --- | --- |
| O=C(NCC(O)CO)c1cc(N(CCI)CCI)c([N+](=O)[O-])cc1[N+](=O)[O-] (centres undefined) | 245 µM |
| NC(=O)c1cc(N(CCBr)CCBr)c([N+](=O)[O-])cc1[N+](=O)[O-] | >50 µM |

tested on: not listed separately; experiment: Antiproliferative activity against human Skov3 NTRneo cells after 18 hrs; type: functional, cell-based; conditions: SK-OV-3, 18 h

| Structure (SMILES) | pIC50 |
| --- | --- |
| O=C(NCC(O)CO)c1cc(N(CCI)CCI)c([N+](=O)[O-])cc1[N+](=O)[O-] (centres undefined) | 6.25 |
| NC(=O)c1cc(N(CCBr)CCBr)c([N+](=O)[O-])cc1[N+](=O)[O-] | 6.48 |

tested on: not listed separately; experiment: Selectivity ratio of IC50 for Skov3 NTR-ve cells to IC50 for Skov3 NTRneo cells; type: functional, Homo sapiens; conditions: not given

| Structure (SMILES) | Ratio IC50 |
| --- | --- |
| O=C(NCC(O)CO)c1cc(N(CCI)CCI)c([N+](=O)[O-])cc1[N+](=O)[O-] (centres undefined) | 172 |
| NC(=O)c1cc(N(CCBr)CCBr)c([N+](=O)[O-])cc1[N+](=O)[O-] | 211 |

tested on: V79; experiment: Clonogenic survival of 3% V79 NTRpuro cells in co-cultures with 97% V79 NTRoua after 5 hrs by MCL assay; type: functional, Cricetulus griseus; conditions: not given
Procedure, shortened: (§1)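 Multicellular layer cocultures of 3% V79-NTRpuro activators and 97% V79oua NTR-ve targets (ouabain-resistant), exposed to prodrug for 5 h. MCLs were then trypsin-dissociated and plated in ouabain or puromycin selective media for clonogenic survival. C10 (10% survival) interpolated for activators and targets; AC/TC ratio derived. Mean with SEM or range over independent experiments.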

| Structure (SMILES) | Activity |
| --- | --- |
| O=C(NCC(O)CO)c1cc(N(CCI)CCI)c([N+](=O)[O-])cc1[N+](=O)[O-] (centres undefined) | 12.5 µM |
| NC(=O)c1cc(N(CCBr)CCBr)c([N+](=O)[O-])cc1[N+](=O)[O-] | 3.3 µM |

tested on: V79; experiment: Clonogenic survival of 97% V79 NTRoua cells in co-cultures with 3% V79 NTRpuro cells after 5 hrs by MCL assay; type: functional, Cricetulus griseus; conditions: not given; procedure, shortened: as §1

| Structure (SMILES) | Activity |
| --- | --- |
| O=C(NCC(O)CO)c1cc(N(CCI)CCI)c([N+](=O)[O-])cc1[N+](=O)[O-] (centres undefined) | 54 µM |
| NC(=O)c1cc(N(CCBr)CCBr)c([N+](=O)[O-])cc1[N+](=O)[O-] | 4.6 µM |

tested on: not listed separately; experiment: Toxicity in ip dosed CD1 nude mouse in DMSO/PEG; type: organism-based; conditions: in vivo
Procedure, shortened: (§2)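 Maximum tolerated dose (MTD) determined in CD-1 nude mice after a single i.p. injection of prodrug, given in the vehicle named in each line.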

| Structure (SMILES) | MTD |
| --- | --- |
| O=C(NCC(O)CO)c1cc(N(CCI)CCI)c([N+](=O)[O-])cc1[N+](=O)[O-] (centres undefined) | 237 µmol/kg |
| NC(=O)c1cc(N(CCBr)CCBr)c([N+](=O)[O-])cc1[N+](=O)[O-] | > 1330 µmol/kg |

tested on: not listed separately; experiment: Toxicity in ip dosed CD1 nude mouse in DMSO; type: organism-based; conditions: in vivo; procedure, shortened: as §2

| Structure (SMILES) | MTD |
| --- | --- |
| NC(=O)c1cc(N(CCBr)CCBr)c([N+](=O)[O-])cc1[N+](=O)[O-] | > 1330 µmol/kg |

tested on: EMT6; experiment: Antitumor activity against mixed mouse EMT6/EMT6 NTRpuro cells injected in CD1 nude mouse assessed as cell kill at 562 umol/kg, ip in DMSO/PEG after 18 hrs; type: functional; conditions: not given

| Structure (SMILES) | LCK |
| --- | --- |
| NC(=O)c1cc(N(CCBr)CCBr)c([N+](=O)[O-])cc1[N+](=O)[O-] | 4.17 |

tested on: EMT6; experiment: Antitumor activity against mixed mouse EMT6/EMT6 NTRpuro cells injected in CD1 nude mouse assessed as cell kill at 237 umol/kg, ip in DMSO/PEG after 18 hrs; type: functional; conditions: not given

| Structure (SMILES) | LCK |
| --- | --- |
| O=C(NCC(O)CO)c1cc(N(CCI)CCI)c([N+](=O)[O-])cc1[N+](=O)[O-] (centres undefined) | 0.54 |

tested on: WiDr; experiment: Antitumor activity against human 10% WiDr NTRneo/ 90% WiDr tumor cells injected in CD1 nude mouse assessed as growth delay at >1330 umol/kg, ip in DMSO; type: functional; conditions: not given
Procedure, shortened: (§3)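 WiDr-NTRneo tumours (100% NTR+ve, or 1:9 NTR+ve:NTR-ve mixtures) in CD-1 nude mice, given a single i.p. dose at MTD. Read-out is median growth delay to 15 mm mean diameter, plus tumours not palpable 100 days after treatment. Aziridine given at 200 µmol/kg as positive control in every experiment.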

| Structure (SMILES) | Activity |
| --- | --- |
| NC(=O)c1cc(N(CCBr)CCBr)c([N+](=O)[O-])cc1[N+](=O)[O-] | 20 days |

tested on: not listed separately; experiment: Solubility in alpha MEM; type: physicochemical; conditions: not given
Procedure, shortened: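 Solubility (mM) in α-MEM with 5% fetal calf serum at ambient temperature, measured by HPLC.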

| Structure (SMILES) | solubility |
| --- | --- |
| O=C(NCC(O)CO)c1cc(N(CCI)CCI)c([N+](=O)[O-])cc1[N+](=O)[O-] (centres undefined) | 960 µM (≈ 584 µg/mL) |

tested on: not listed separately; experiment: Stability in alpha MEM at 37 degC after 24 hrs; type: physicochemical; conditions: read-out: Stability
Procedure, shortened: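 Percent parent compound remaining, by HPLC, after holding in α-MEM with 5% fetal calf serum at 37 °C for 24 h.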

| Structure (SMILES) | remaining at 24 h |
| --- | --- |
| O=C(NCC(O)CO)c1cc(N(CCI)CCI)c([N+](=O)[O-])cc1[N+](=O)[O-] (centres undefined) | 90% |
| NC(=O)c1cc(N(CCBr)CCBr)c([N+](=O)[O-])cc1[N+](=O)[O-] | 98% |

tested on: WiDr; experiment: Antitumor activity against human 100% WiDr NTRneo tumor cells injected in CD1 nude mouse assessed as growth delay at >1330 umol/kg, ip in DMSO; type: functional; conditions: not given; procedure, shortened: as §3

| Structure (SMILES) | Activity |
| --- | --- |
| NC(=O)c1cc(N(CCBr)CCBr)c([N+](=O)[O-])cc1[N+](=O)[O-] | >84 days |

tested on: WiDr; experiment: Antitumor activity against human 100% WiDr NTRneo tumor cells injected in CD1 nude mouse assessed as growth delay at 562 umol/kg, ip in DMSO/PEG; type: functional; conditions: not given; procedure, shortened: as §3

| Structure (SMILES) | Activity |
| --- | --- |
| NC(=O)c1cc(N(CCBr)CCBr)c([N+](=O)[O-])cc1[N+](=O)[O-] | >84 days |

tested on: WiDr; experiment: Antitumor activity against human 100% WiDr NTRneo tumor cells injected in CD1 nude mouse assessed as growth delay at 237 umol/kg, ip in DMSO/PEG; type: functional; conditions: not given; procedure, shortened: as §3

| Structure (SMILES) | Activity |
| --- | --- |
| O=C(NCC(O)CO)c1cc(N(CCI)CCI)c([N+](=O)[O-])cc1[N+](=O)[O-] (centres undefined) | 37 days |
